Screening data as filed in PubChem BioAssay.
MIN6 prolif = inducers of MIN6 beta-cell proliferation, primary screen, ATP luminescence, uHTS; MIN6 cells proliferation, ATPlite luminescence, 48 h; cells starved in 0.2% serum; 100% = growth in 10% serum; proliferation, % at 10 µM; 330,000 compounds, 0.29% hits;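 active = compounds whose signal lies at least 3.5 SD above the mean of all wells on their plate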;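 also: 0% = DMSO-treated cells in low-serum medium and 100% = 10% serum control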
HKDC1 inh = HKDC1 hexokinase inhibitors, primary screen, biochemical, fluorescence, uHTS; 340,000 compounds, 0.16% hits; Q2TB90; inhibition, % at 20 µM; recombinant HKDC1, G6PDH/diaphorase resazurin coupled fluorescence; AID 493160, 2011;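 active = inhibition above about 35% when tested at 20 µM, limit read from the data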;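 also: plate controls were DMSO wells with enzyme for no effect and DMSO wells lacking enzyme for full effect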
Target sequence (Q2TB90 whole entry, looked up): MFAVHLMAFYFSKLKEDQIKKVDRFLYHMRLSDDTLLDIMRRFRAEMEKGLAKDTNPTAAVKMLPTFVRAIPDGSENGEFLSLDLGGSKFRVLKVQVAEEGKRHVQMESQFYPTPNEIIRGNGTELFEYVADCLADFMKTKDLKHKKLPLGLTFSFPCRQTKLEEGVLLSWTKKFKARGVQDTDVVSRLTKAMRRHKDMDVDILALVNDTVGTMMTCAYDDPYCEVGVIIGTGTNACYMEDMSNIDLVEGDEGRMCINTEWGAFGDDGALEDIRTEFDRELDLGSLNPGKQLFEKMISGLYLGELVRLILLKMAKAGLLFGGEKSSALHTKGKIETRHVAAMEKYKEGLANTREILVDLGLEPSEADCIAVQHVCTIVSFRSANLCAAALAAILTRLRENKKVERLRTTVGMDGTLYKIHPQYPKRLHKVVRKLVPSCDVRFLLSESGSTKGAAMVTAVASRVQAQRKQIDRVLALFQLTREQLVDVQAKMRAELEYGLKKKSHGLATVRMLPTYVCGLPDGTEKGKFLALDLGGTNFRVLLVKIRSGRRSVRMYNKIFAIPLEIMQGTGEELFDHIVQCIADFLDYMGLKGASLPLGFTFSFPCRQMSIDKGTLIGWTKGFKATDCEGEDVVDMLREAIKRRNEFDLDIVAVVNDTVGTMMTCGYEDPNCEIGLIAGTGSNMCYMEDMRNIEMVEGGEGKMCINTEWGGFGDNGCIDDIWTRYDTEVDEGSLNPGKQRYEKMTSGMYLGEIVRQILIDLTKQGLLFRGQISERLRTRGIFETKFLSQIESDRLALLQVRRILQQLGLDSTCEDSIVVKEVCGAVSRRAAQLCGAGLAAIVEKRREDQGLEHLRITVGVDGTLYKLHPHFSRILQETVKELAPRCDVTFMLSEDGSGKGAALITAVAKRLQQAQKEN
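Test system: recombinant HKDC1 (HK5) hexokinase enzyme, produced in-house / Doses: 20 µM test compound, 1% DMSO / Timing: 90 min, room temperature / Detection: G6PDH/diaphorase-coupled fluorescence, 1 mM NADP, 100 µM resazurin, 525/613 nm / Control set: DMSO wells with and without enzyme mix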
PvdQ acylase = P. aeruginosa PvdQ acylase inhibitors, primary screen, biochemical, fluorescence, plate reader and imaging, single point; PvdQ acylase [Pseudomonas aeruginosa LESB58]; AID 488965, 2010; 340,000 compounds, 0.063% hits; purified PvdQ acylase; inhibition, % at 10 µM; in the data active = inhibition above about 30%, passing the limit was not always enough;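 also: 0% = vehicle neutral wells and 100% = reference inhibitor wells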
VIM-2 inhibitor = VIM-2 metallo-beta-lactamase inhibitors, primary screen, biochemical, epi-absorbance readout, Pseudomonas aeruginosa enzyme; inhibition, % at 5.6 µM; 290,000 compounds, 0.89% hits; AID 1527, 2009; purified VIM-2, nitrocefin hydrolysis, epi-absorbance fluorescence;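 active = inhibition above the mean of all tested compounds plus 3 SD, cutoff set per screening run, cut at about 7.5% in these data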;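 also: red hydrolysis product quenches plate fluorescence so inhibitors raise well fluorescence; 0% = enzyme with DMSO and 100% = DMSO without enzyme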
IMP-1 inh = IMP-1 metallo-beta-lactamase inhibitors, primary screen, biochemical, epi-absorbance readout, Pseudomonas aeruginosa enzyme. inhibition, % at 5.6 µM. 290,000 compounds, 0.45% hits. purified IMP-1, nitrocefin hydrolysis, epi-absorbance fluorescence;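 active = inhibition above the mean plus 3 SD of all compounds in the same screening run, cut at about 4.5% in these data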;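 also: 0% = IMP-1 with DMSO and 100% = DMSO wells lacking enzyme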
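Test system: recombinant IMP-1 enzyme, purified / Medium: HEPES buffer pH 7.1 with ZnSO4 and Brij 35 / Doses: single dose, 5.6 µM / Times: 25 °C, 15 min preincubation, 25 min reaction / Detection: Epi-absorbance via hydrolysed-nitrocefin quenching of white-plate fluorescence, 480/530 nm, EDTA stop / Evaluation: percent inhibition from optical density relative to buffer-blank wells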
ATG4B inhibitor = ATG4B protease inhibitors, primary screen, biochemical, fluorescence, uHTS. ATG4B cleavage of LC3-PLA2, NBD-HPC fluorescence, 1 h. inhibition, % at 8.33 µM. 340,000 compounds, 0.51% hits; in the data active = inhibition above about 40%
* hit, by the source's call. Only some compounds are listed: those with a hit (about 2% of all), similar ones and a draw of the others.

CN(C)c1nc(N(C)C)n(Cc2c(Cl)cccc2Cl)n1 was read as MIN6 prolif -3, HKDC1 inh -2, PvdQ acylase 3, VIM-2 inhibitor -4, IMP-1 inh -2 and ATG4B inhibitor 2.
For CCCN(CCC)CCCNC(=O)c1cc2c(=O)[nH]c3ccccc3c2n1C the results were MIN6 prolif 4, HKDC1 inh -5, PvdQ acylase -11, VIM-2 inhibitor 8.9*, IMP-1 inh -1 and ATG4B inhibitor -11.
For Nc1nc(-c2cccs2)c(-c2cccs2)s1 the results were MIN6 prolif -3, HKDC1 inh 3, PvdQ acylase 1, VIM-2 inhibitor -2, IMP-1 inh 16* and ATG4B inhibitor -1.
`Cc1ccc2c(c1C)NC(C)CC2C` (stereo not drawn) gave MIN6 prolif -2, HKDC1 inh -1, PvdQ acylase -9, VIM-2 inhibitor 2, IMP-1 inh 5.0* and ATG4B inhibitor -10.
Screening COc1ccc(NC(=O)CC(C)C)c([N+](=O)[O-])c1 returned MIN6 prolif -2, HKDC1 inh 4, PvdQ acylase -4, VIM-2 inhibitor -1, IMP-1 inh -2 and ATG4B inhibitor 4.
For C[C@H]1O[C@@H](n2cc(F)c(=O)[nH]c2=O)[C@H](O)[C@@H]1O the results were MIN6 prolif 0, HKDC1 inh 0, PvdQ acylase -6 and ATG4B inhibitor -1.
For CCCCNC(=O)/C=C1\Sc2ccccc2NC1=O the results were MIN6 prolif -5, HKDC1 inh 5, PvdQ acylase -16, VIM-2 inhibitor -4, IMP-1 inh -3 and ATG4B inhibitor -6.
`Cc1ccc(-c2nn(CC(=O)O)c(=O)c3ccccc23)cc1` gave MIN6 prolif -4, HKDC1 inh -4, PvdQ acylase -5, VIM-2 inhibitor -2, IMP-1 inh 1 and ATG4B inhibitor -2.
For Cc1ccccc1-c1ccccc1CN1[C@@H](C(C)C)COCCS1(=O)=O the results were HKDC1 inh 9, PvdQ acylase -24 and ATG4B inhibitor 3.
`O=C1CSC(=S)N1c1cccc(F)c1` gave MIN6 prolif -5, HKDC1 inh -6, PvdQ acylase -12, VIM-2 inhibitor 2, IMP-1 inh 4.9* and ATG4B inhibitor -9.
For CCCNc1nc2ccccc2n2c(C)nnc12 the results were MIN6 prolif -2, HKDC1 inh 3, PvdQ acylase 0, VIM-2 inhibitor 11*, IMP-1 inh -6 and ATG4B inhibitor 0.
Screening COC(=O)c1cc(N=C(N)N=C(N)N)cc(C(=O)OC)c1 returned MIN6 prolif -2, HKDC1 inh -5, PvdQ acylase 2, VIM-2 inhibitor 9.0*, IMP-1 inh -3 and ATG4B inhibitor -12.
`Cc1cc(=O)[nH]c(N/N=C/C(C)c2ccccc2)n1` (stereo not drawn) gave MIN6 prolif 5, HKDC1 inh -3, PvdQ acylase 3, VIM-2 inhibitor -4, IMP-1 inh -3 and ATG4B inhibitor -5.
COC(=O)Cn1c2ccc(Cl)cc2c2nc(C)sc21 was read as MIN6 prolif 3, HKDC1 inh -34, PvdQ acylase -12, VIM-2 inhibitor 2, IMP-1 inh -4 and ATG4B inhibitor -5.
`COc1ccc(N(CC(=O)O)S(=O)(=O)c2ccc(C)cc2)cc1Cl` gave MIN6 prolif 1, HKDC1 inh -7, PvdQ acylase 15, VIM-2 inhibitor 11*, IMP-1 inh -1 and ATG4B inhibitor -2.
`O=C(Nc1ccc(-n2nncc2-c2ccco2)cc1)c1cc2ccccc2oc1=O` gave MIN6 prolif -4, HKDC1 inh 19, PvdQ acylase -9, VIM-2 inhibitor -3, IMP-1 inh -2 and ATG4B inhibitor 5.
Screening Oc1cccc(Nc2c3ccccc3nc3ccccc23)c1 returned MIN6 prolif -7, HKDC1 inh 7, PvdQ acylase -7, VIM-2 inhibitor 11*, IMP-1 inh -4 and ATG4B inhibitor -1.
Screening CCCNC(=O)c1ccccc1NC(=O)COc1cccc2c1OC(C)(C)C2 returned MIN6 prolif 5, HKDC1 inh -9, PvdQ acylase 6 and ATG4B inhibitor -6.
Screening Cc1nn2c(-c3cccc(NC(=O)c4ccco4)c3)nnc2c2ccccc12 returned MIN6 prolif -1, HKDC1 inh 4, PvdQ acylase 1, VIM-2 inhibitor 9.8*, IMP-1 inh 3 and ATG4B inhibitor -23.
For COC(=O)c1cc(OC)c(OC)cc1N=CC1=C(O)CC(C)(C)CC1=O the results were MIN6 prolif -2, HKDC1 inh 3, PvdQ acylase -3, VIM-2 inhibitor 1, IMP-1 inh 5.1* and ATG4B inhibitor -2.
`Cc1ccc2nc(C)cc(Nc3ccc4c(c3)OCCO4)c2c1` gave MIN6 prolif 0, HKDC1 inh -7, PvdQ acylase 12, VIM-2 inhibitor 11*, IMP-1 inh -2 and ATG4B inhibitor -3.
`NS(=O)(=O)c1ccc(NCCCn2ccnc2)c([N+](=O)[O-])c1` gave MIN6 prolif 3, HKDC1 inh -3, PvdQ acylase 6, VIM-2 inhibitor 2, IMP-1 inh 0 and ATG4B inhibitor 2.
`O=C(CSc1nnnn1-c1ccc(F)cc1)Nc1nc2ccccc2s1` gave MIN6 prolif -2, HKDC1 inh -1, PvdQ acylase -7, VIM-2 inhibitor -2, IMP-1 inh 4.7* and ATG4B inhibitor 3.
`Cc1ccc(CNC(=O)c2cc3c(=O)n(C)c4ccccc4c3n2C)cc1` gave MIN6 prolif 3, HKDC1 inh -5, PvdQ acylase -2, VIM-2 inhibitor 0, IMP-1 inh -3 and ATG4B inhibitor 2.
COc1ccccc1NC(=O)C(C)OC(=O)C1CCC(C(C)(C)C)CC1 (stereo not drawn) was read as MIN6 prolif -5, HKDC1 inh 7, PvdQ acylase -12 and ATG4B inhibitor -2.
For Cc1cc(O)c(C=O)c2c1C(=O)Oc1c(CO)c(O)c3c(c1O2)C(O)OC3=O (stereo not drawn) the results were MIN6 prolif -3, HKDC1 inh 37*, PvdQ acylase 12, VIM-2 inhibitor -2, IMP-1 inh 2 and ATG4B inhibitor 86*.
